Only some compounds are listed: those with a hit (about 9.6% of all), similar ones and a draw of the others.
BaF3 parental: parental Ba/F3 viability inhibition as JAK2V617F counter-screen | AID 1486 | 1.1% of 220,000 active | inhibition, % at 5.6 µM | CellTiter-Glo ATP luminescence;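 active = inhibition above a per-campaign cutoff, the mean inhibition of all tested compounds plus 3 SD, cut at about 27% in these data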;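 also: 0% = DMSO wells and 100% = JAK Inhibitor I control wells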
APP transl inh: APP translation inhibition | inhibition, % at 2 µM | 0.82% of 190,000 active | SH-SY5Y APP 5'UTR-luciferase reporter, luminescence;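 active = inhibition above a set limit, derived from the sample mean plus 3 SD, cut at about 45% in these data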
Ba/F3 V617F tox: lowers viability of Ba/F3 cells expressing EpoR and JAK2V617F. inhibition, % at 5.6 µM. ATP luminescence. AID 1446. 1.1% of 220,000 active;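 active = inhibition above the campaign mean plus 3 SD over all tested compounds, cut at about 24% in these data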;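 also: cytokine-independent growth of Ba/F3 cells driven by EpoR plus mutant JAK2; 0% = DMSO-treated cells and 100% = JAK inhibitor I control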
b-catenin transl: modulators of beta-catenin nuclear translocation. 0.3% of 190,000 active. AID 1665. HeLa beta-catenin nuclear translocation, immunofluorescence imaging. nuclear translocation activity, % at 5 µM;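 active = nuclear translocation activity above 50% at 5 µM, with a well cell count of 50 or more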;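 also: per-cell ratio of nuclear to cytoplasmic median beta-catenin stain intensity; plate controls were DMSO negative control for no effect and GSK-3 inhibitor IX positive control for full effect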
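System: HeLa cells, endogenous beta-catenin; compound dosing: 5 µM primary single dose, 0.1% DMSO, 0.02–20 µM confirmation series; incubation: 24 h compound exposure at 37°C, 5% CO2; signal: beta-catenin immunofluorescence imaging with DAPI; evaluation: % activation, nuclear-to-cytoplasmic median beta-catenin signal ratio per cell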
L major viab: reduces viability of Leishmania major promastigotes; resazurin fluorescence viability; inhibition, % at 10 µM; 9% of 200,000 active; in the data active = inhibition above about 50%;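 also: promastigotes grown with compound for 44 hours at 28 °C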
MT stabilizer: microtubule stabilization, imaging screen; HeLa tubulin immunostaining HCS, 24 h; share of cells brighter than vehicle mean+2SD; % tubulin-high responders, % at 10 µM; 0.83% of 200,000 active;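 active = plate Z-score above 3 for both tubulin-high and condensed-nucleus cell shares, with cell loss under 80%, at 10 µM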;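 also: anti alpha tubulin signal scored within the nucleus-defined area of each cell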
* hit, by the source's call; . = no result shown.

SMILES	BaF3 parental	APP transl inh	Ba/F3 V617F tox	b-catenin transl	L major viab	MT stabilizer
CC(C)NC(=S)NCc1cccs1	4.2	0.6	-0.8	1.7	6.1	5.2
CN1c2ccccc2C(C)(C)C12C=Cc1cc(O)ccc1O2 (centres undefined)	62.9*	4.5	72.4*	3.9	99.3*	12.6
CC[n+]1c(/C=C(/C)SC)sc2ccccc21	4.0	13.0	0.8	-2.3	82.5*	3.6
O=C1/C(=C\c2ccc3ccccc3c2)CCCc2ccccc21	4.4	-41.4	0.1	50.0*	10.5	30.1*
Cc1cccc(CC2CC(=O)N(CCc3ccc4c(c3)OCO4)C2=O)c1 (centres undefined)	1.9	-1.8	2.5	0.4	0.6	3.5
CCCCCC(=O)Nc1nc(C)c(-c2csc(Nc3cc(Cl)ccc3OC)n2)s1	1.3	-3.3	-1.2	-1.0	62.0*	2.1
Clc1ccccc1Cc1noc(CN2CCN3CCCC3C2)n1 (centres undefined)	3.0	-9.3	0.2	-0.1	74.8*	2.5
OCCC1CN(Cc2nc(-c3ccccc3)cs2)CCN1C1CCCC1 (centres undefined)	10.5	-16.8	-0.4	0.0	84.4*	1.9
O=C(CSc1cccc2cccc(Cl)c12)OCC(=O)N1CCN(C(=O)c2ccco2)CC1	1.0	13.3	-5.5	-3.4	52.7*	2.5
O=C(O)CCC(=O)Nc1ccc(NC(=O)c2ccc(Cl)cc2Cl)c(Cl)c1	5.4	4.1	1.6	0.1	-5.0	.
COc1cc(/C=C2\SC(=S)N(N3CCOCC3)C2=O)ccc1O	-0.5	.	-1.2	1.5	.	.
Cc1ccc(S(=O)(=O)N2CCNC(=O)CC2)cc1	6.2	2.9	1.6	.	1.3	1.8
C#CCOCCOCCOCCNc1nc(N2CCN(C(=O)C([C@@H](C)CC)n3cc(C(N)CO)nn3)CC2)nc(N2CCN(C(=O)[C@H](CCC(=O)O)n3cc(C(N)[C@H](C)CC)nn3)CC2)n1 (some centres undefined)	.	.	.	1.1	.	.
CSc1nc(NCc2ccco2)c2ccccc2n1	4.3	-10.6	-1.3	.	69.9*	1.4
c1cnc2ccc(C(c3nnnn3C3CCCCC3)N3CCCCC3)cc2c1 (centres undefined)	3.1	3.2	-1.2	-2.4	28.4	3.6
COc1ccc(NC(=O)Cc2c(F)cccc2Cl)c(OC)c1	15.0	4.0	7.2	-3.7	43.2	4.8
c1ccc(-c2nnc(OCCN3CCOCC3)c3ccccc23)cc1	6.0	-9.7	2.0	.	83.2*	1.4
O=C(COc1ncnc2c(Cl)cc(Cl)cc12)NCCC1=CCCCC1	1.7	4.0	-2.7	.	99.7*	2.0
COc1ccc(-n2c(-c3ccc(Br)cc3)c[n+]3c2CCC3)cc1	66.4*	7.0	80.8*	0.2	100.0*	4.2
CCOc1ccc(C(c2c(NC(=O)c3ccccc3)sc(C)c2C)N2CCN(C)CC2)cc1 (centres undefined)	5.0	-28.0	2.7	2.7	51.6*	4.7
O=[N+]([O-])c1cccc(-c2nnc(SCc3cccnc3)o2)c1	2.7	8.3	-3.5	-0.3	-3.5	3.4
CC(C)OC(=O)c1cc2c(ccn2C)n1CC(=O)N(Cc1ccccc1)c1ccc(F)cc1	7.9	-8.8	2.3	4.6	99.0*	3.5
Nc1c(C(=O)NCCN2CCOCC2)c2nc3ccccc3nc2n1-c1ccccc1	8.4	7.6	4.5	-1.0	13.1	1.9
COc1ccc2c(c1)c(=O)c(Br)c(C)n2Cc1ccccc1	2.4	7.3	-3.5	1.2	-4.2	2.9
O=C1N/C(=N\N=C\c2cccnc2)SC1Cc1ccc(SC(F)F)cc1 (centres undefined)	2.5	26.2	-2.6	8.6	74.4*	1.7
SMILES	BaF3 parental	APP transl inh	Ba/F3 V617F tox	b-catenin transl	L major viab	MT stabilizer
CC(C)(C)c1ccc(NC(=O)COc2ccc(-n3ccnc3)cc2)cc1	4.4	-8.6	-1.6	-1.4	66.8*	2.5
CCC(=O)Nc1ccc(NC(=O)CSc2nc3cc4c(cc3cc2C)CCC4)cc1	4.0	6.5	-2.2	-3.8	23.5	1.8
CCCCOC(=O)Nc1ccc(N(C)C)cc1	4.1	-171.3	-1.2	-2.0	34.4	2.6
Cc1ccc(NC(=O)NNC(=O)C2CCN(Cc3ccc(F)cc3Cl)CC2)cc1	4.0	21.3	-4.8	0.1	-11.9	1.3
CCC(Oc1ccccc1)C(=O)NCCOC (centres undefined)	5.9	5.6	-3.8	-1.3	49.7	3.5
CCOC(=O)C1CCCN(Cc2ccc(OCC)cc2)C1 (centres undefined)	3.0	-12.3	-4.0	.	89.5*	2.9
C=CCN(CC=C)CCOc1ccc2ccccc2c1	2.6	-6.3	-1.3	-3.6	41.0	2.8
Cc1cc(C)c(S(=O)(=O)NC2CCN(Cc3ccccc3)CC2)c(C)c1	-14.4	.	-1.1	0.7	.	.
CC(C)c1ccc(NC(=O)c2snc3ccc(Cl)cc23)cc1	2.8	-120.1	-6.2	-0.1	-5.0	21.4
CC1(C)[C@@H](O)CC[C@]2(C)C3C(O)C=C4[C@H]5C[C@@](C)(CO)CC[C@]5(C)CC[C@]4(C)[C@]3(C)CC[C@@H]12 (some centres undefined)	.	.	.	-2.8	.	.
COc1cc(/C=C/C(=O)c2ccc(O)cc2)ccc1OCC#N	0.6	14.7	0.8	-1.5	98.5*	11.1*
CC(C)(OC1OC(CO)C(O)C(O)C1O)[C@H]1Oc2ccc3ccc(=O)oc3c2[C@H]1O (some centres undefined)	7.2	-16.8	-1.0	-0.6	-6.8	2.6
Cc1cc(C)cc(-n2c(N)c(C(=O)Nc3c(C)n(C)n(-c4ccccc4)c3=O)c3nc4ccccc4nc32)c1	9.4	15.2	6.8	6.9	76.5*	5.0
NS(=O)(=O)c1ccc(NC(=S)Nc2ccn(Cc3cccc4ccccc34)n2)cc1	-1.5	10.3	-0.4	0.1	5.4	6.4
Cc1cc(-c2ccccc2)nc2cc(C(=O)N(Cc3ccccc3)Cc3ccccc3)nn12	3.7	-12.7	-0.1	-1.3	53.0*	2.3
C/C(=N\NC(N)=O)c1cccc(Cl)c1	6.0	-23.2	-0.8	.	82.7*	7.7
COC(=O)c1ccccc1NC(=S)N(Cc1ccc2c(c1)OCO2)Cc1cc2ccc(C)cc2[nH]c1=O	-3.1	7.0	-3.4	2.1	97.4*	1.0
COc1ccccc1NC(=O)CC1C(=O)NCCN1C(=O)Nc1ccc(Cl)c(Cl)c1 (centres undefined)	4.5	-23.2	1.8	.	67.5*	4.0
CCOc1cc(CNCc2ccncc2)cc(Cl)c1OC	3.5	6.4	-1.0	-1.1	88.7*	1.9
CCCC(=O)Nc1nc(C)c(-c2csc(Nc3ccc(Cl)cc3)n2)s1	4.7	4.1	0.2	2.2	24.3	1.5
Cc1ccc(-c2csc(=Nc3cccnc3)n2CCCn2ccnc2)cc1C	-1.2	18.4	-3.3	-0.5	94.8*	2.1
CCC(C)n1c(NC(=O)c2ccccc2)c(C#N)c2nc3ccccc3nc21 (centres undefined)	4.5	4.5	6.6	.	48.5	7.3
CCOC(=O)c1c(C)n(C)c2ccc(OCC(O)CN(CC)CC)cc12 (centres undefined)	6.0	8.0	-1.3	.	98.7*	4.6
CCOC(=O)c1cc2c(ccn2C)n1Cc1ccccc1Cl	10.8	-9.9	1.2	0.7	9.7	1.6
Cn1c(=O)c([N+](=O)[O-])c(NCCc2ccccc2)c2ccccc21	0.6	-2.5	-1.2	-1.7	30.7	0.7
COc1ccc(OC)c(NC(=O)CN(c2ccc(C(C)C)cc2)S(=O)(=O)c2c(C)noc2C)c1	4.2	-5.0	1.5	.	51.7*	4.4

From PubChem BioAssay
